In publication PMC12542962 (Science Advances, 2025):
In brackets after ≈: the same amount, converted by molar mass. Read-outs that look alike come from different tables or passages of the source.

How the values were obtained:
[1] = tested on: CRKP; test: Time-dependent killing assay; assay type: cell-based, K. pneumoniae; conditions: TINA 20 μg/ml or imipenem 8 μg/ml alone, 24 hours
[2] = tested on: CRKP; test: Resistance development assay, 20 passages; assay type: cell-based, K. pneumoniae; conditions: Klebsiella pneumoniae
Outline: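 Log-phase CRKP clinical isolate diluted in LB broth containing imipenem, with or without test compound, and cultured at 37°C for serial passaging.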

[3] = tested on: CRKP; test: Lethal CRKP pneumonia model, survival; assay type: in vivo, BALB/c mice; conditions: single dose; TINA 10 mg/kg, imipenem 8 mg/kg, or 10 + 8 mg/kg; n = 10
Outline: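 Female BALB/c mice (n = 10 per group) infected with 5 × 10^7 CFU CRKP. Thirty minutes later they were treated with PBS, test compound 10 mg/kg, imipenem 8 mg/kg, or test compound plus imipenem (10 + 8 mg/kg) as a single or double dose. Survival was followed for 7 days postinfection and cumulative survival calculated.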

[4] = tested on: CRKP, CRE, and CRAB; test: Acute pneumonia models, blood indicators, histology and inflammation; assay type: in vivo, BALB/c mice; conditions: TINA 10 mg/kg or imipenem 8 mg/kg, single dose

`C[C@@H](O)[C@H]1C(=O)N2C(C(=O)O)=C(SCCN=CN)C[C@H]12` [Imipenem, imipenem] was tested, and the “change in bacteria counts, monotherapy” value [1] was “increased by two orders of magnitude in bacteria counts”, the MIC ([2]; read-out: MIC after 20 passages) was 2050 µg/mL (≈ 6.84 mM) and the MIC ([2]; read-out: MIC before passaging) was 64 µg/mL (≈ 0.214 mM). The “survival rate at dpi 7” value [3] was 30% and the “effect of monotherapy on live bacteria in the lungs” value [4] was “mere effects on eliminating live bacteria in the lungs”.
